# Experiments:
# [1] = test system: MPC-11; test: In vitro antiproliferative activity was measured in mouse myeloma MPC-11 cell line; assay type: functional; conditions: read-out: ED50 (the source's name)
# [2] = test system: MPC-11; test: In vitro lethal dose was measured in mouse myeloma MPC-11 cell line; assay type: functional; conditions: read-out: LD50 (the source's name)
# [3] = test system: Mus musculus; test: Percent increase in life span calculated as (T/C-1)X100 at a dose of 10 mg/kg/day *5; assay type: functional
# In short: (§1)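 C3D2F1/J mice (groups of six, av wt 25 g) were inoculated ip with 1×10^6 L1210 lymphoid leukemia cells. Dosing started 24 h after implantation and continued daily through day 5. Read-outs were median survival time of treated versus controls (T/C, 24 controls), %ILS = (T/C − 1)×100, 30-day survivors, and weight change on day 8.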
# [4] = test system: Mus musculus; test: Percent increase in life span calculated as (T/C-1)X100 at a dose of 20 mg/kg/day X5; assay type: functional; in short: as §1
# [5] = test system: Mus musculus; test: Percent increase in life span calculated as (T/C-1)X100 at a dose of 40 mg/kg/day X5; assay type: functional; in short: as §1
# [6] = test system: Mus musculus; test: Change in weight of mouse on day 8 was measured in L1210 lymphoid leukemia inoculated mice after ip administration at dose of 10 mg/kg/day *5; assay type: functional; conditions: route intraperitoneal
# In short: (§2)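 C3D2F1/J mice, groups of six, average weight 25 g, were inoculated ip with 1×10^6 L1210 lymphoid leukemia cells following NCI protocol. Dosing was ip, daily, starting 24 h after tumor implantation and continuing through day 5. Body-weight change in g/mouse was recorded on day 8. Pooled controls were 24 mice.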
# [7] = test system: Mus musculus; test: Change in weight of mouse on day 8 was measured in L1210 lymphoid leukemia inoculated mice after ip administration at dose of 20 mg/kg/day X5; assay type: functional; conditions: route intraperitoneal; in short: as §2
# [8] = test system: Mus musculus; test: Change in weight of mouse on day 8 was measured in L1210 lymphoid leukemia inoculated mice after ip administration at dose of 40 mg/kg/day X5; assay type: functional; conditions: route intraperitoneal; in short: as §2
# [9] = test system: Mus musculus; test: Median survival time expressed as (T/C) was measured at dose of 10 mg/kg/day *5; 15.0/7.5; assay type: functional; in short: as §1
# [10] = test system: Mus musculus; test: Median survival time expressed as (T/C) was measured at dose of 20 mg/kg/day X5; 18.0/7.5; assay type: functional; in short: as §1
# [11] = test system: Mus musculus; test: Median survival time expressed as (T/C) was measured at dose of 40 mg/kg/day X5; 20.0/7.5; assay type: functional; in short: as §1
# [12] = species on record: Mus musculus; test: Number of mice survived after 30 days; assay type: functional; in short: as §1
# [13] = In vitro antiproliferative activity was measured in mouse L1210 lymphoid leukemia cell line; conditions: read-out: ED50 (the source's name)
# [14] = test system: Mus musculus; test: Percent increase in life span calculated as (T/C-1)X100 at a dose of 60 mg/kg/day X5; assay type: functional; in short: as §1
# [15] = test system: Mus musculus; test: Median survival time expressed as (T/C) was measured at dose of 60 mg/kg/day x5; 8.5/8.0; assay type: functional; in short: as §1
# [16] = test system: Mus musculus; test: Median survival time expressed as (T/C) was measured at dose of 10 mg/kg/day *5; 14.0/7.5; assay type: functional; in short: as §1
# [17] = test system: Mus musculus; test: Median survival time expressed as (T/C) was measured at dose of 40 mg/kg/day X5; 19.0/7.5; assay type: functional; in short: as §1
# [18] = test system: Mus musculus; test: Change in weight of mouse on day 8 was measured in L1210 lymphoid leukemia inoculated mice after ip administration at dose of 60 mg/kg/day X5; assay type: functional; conditions: route intraperitoneal; in short: as §2
# [19] = test system: Mus musculus; test: Change in weight of mouse on day 8 was measured in L1210 lymphoid leukemia inoculated mice after ip administration at dose of 50 mg/kg/day X5; assay type: functional; conditions: route intraperitoneal; in short: as §2
# [20] = test system: Mus musculus; test: Median survival time expressed as (T/C) was measured at dose of 50 mg/kg/day *5; 14.0/8.0
# [21] = test system: Mus musculus; test: Percent increase in life span calculated as (T/C-1)X100 at a dose of 25 mg/kg/day X5; assay type: functional; in short: as §1
# [22] = test system: Mus musculus; test: Median survival time expressed as (T/C) was measured at dose of 40 mg/kg/day X5; 24.5/8.5; assay type: functional; in short: as §1
# [23] = test system: Mus musculus; test: Change in weight of mouse on day 8 was measured in L1210 lymphoid leukemia inoculated mice after ip administration at dose of 25 mg/kg/day X5; assay type: functional; conditions: route intraperitoneal; in short: as §2
# [24] = test system: Mus musculus; test: Median survival time expressed as (T/C) was measured at dose of 25 mg/kg/day X5; 20.0/7.0
# [25] = test system: Mus musculus; test: Median survival time expressed as (T/C) was measured at dose of 10 mg/kg/day *5; assay type: functional; in short: as §1
# [26] = test system: Mus musculus; test: Median survival time expressed as (T/C) was measured at dose of 20 mg/kg/day X5; assay type: functional; in short: as §1
# [27] = test system: Mus musculus; test: Median survival time expressed as (T/C) was measured at dose of 40 mg/kg/day X5; assay type: functional; in short: as §1
SMILES,EC50 [1],CC50 [2],ILS at 10 mg/kg/day [3],ILS at 20 mg/kg/day [4],ILS at 40 mg/kg/day [5],Weight change [6],Weight change [7],Weight change [8],T/C [10],Survivors [12],EC50 [13],other results
CCCCCCCCCCCCCCCCCC(=O)OC[C@H](COP(=O)(O)OP(=O)(O)OC[C@H]1O[C@@H](n2ccc(N)nc2=O)[C@@H](O)[C@@H]1O)OC(=O)CCCCCCCCCCCCCCCCC,195 µM,164 µM,100%,140%,167%,1.2 g mouse-1,1.1 g mouse-1,-0.4 g mouse-1,18 days,0,20 µM,T/C [9]: 15 days; T/C [11]: 20 days
CCCCCCCCCCCCCC(=O)OC[C@H](COP(=O)(O)OP(=O)(O)OC[C@H]1O[C@@H](n2ccc(N)nc2=O)[C@@H](O)[C@@H]1O)OC(=O)CCCCCCCCCCCCC,15 µM,15.2 µM,87%,140%,153%,1.8 g mouse-1,1.15 g mouse-1,0.1 g mouse-1,18 days,0,16 µM,ILS at 60 mg/kg/day [14]: 6%; T/C [15]: 8.5 days; T/C [16]: 14 days; T/C [17]: 19 days; Weight change [18]: -4.6 g mouse-1
CCCCCCCCCCCCCCCC(=O)OC[C@H](COP(=O)(O)OC[C@H]1O[C@@H](n2ccc(N)nc2=O)[C@@H](O)[C@@H]1O)OC(=O)CCCCCCCCCCCCCCC,–,–,–,–,–,–,–,–,–,0,13.4 µM,Weight change [19]: 1.7 g mouse-1; T/C [20]: 14 days
CCCCCCCCCCCCCCCC(=O)OC[C@H](COP(=O)(O)OP(=O)(O)OC[C@H]1O[C@@H](n2ccc(N)nc2=O)[C@@H](O)[C@@H]1O)OC(=O)CCCCCCCCCCCCCCC,65 µM,68.5 µM,–,–,188%,–,–,-1.8 g mouse-1,–,1,9.6 µM,ILS at 25 mg/kg/day [21]: 186%; T/C [22]: 24.5 days; Weight change [23]: 1.57 g mouse-1; T/C [24]: 20 days
Nc1ccn([C@@H]2O[C@H](CO)[C@@H](O)[C@@H]2O)c(=O)n1 [CYTARABINE],0.99 µM,1.91 µM,53%,65%,65%,0.8 g mouse-1,0.5 g mouse-1,0.6 g mouse-1,–,0,0.1 µM,T/C [25]: 13 days; T/C [26]: 14 days; T/C [27]: 14 days

# Reference: ChEMBL document CHEMBL1121968, “Phospholipid-nucleoside conjugates. 3. Syntheses and preliminary biological evaluation of 1-beta-D-arabinofuranosylcytosine 5'-monophosphate-L-1,2-dipalmitin and selected 1-beta-D-arabinofuranosylcytosine 5-diphosphate-L-1,2-diacylglycerols” (1982)
